# According to ChEMBL document CHEMBL4411301, “Design, Biological Evaluation, and Molecular Modeling of Tetrahydroisoquinoline Derivatives: Discovery of A Potent P-Glycoprotein Ligand Overcoming Multidrug Resistance in Cancer Stem Cells” (J Med Chem, 2019):
# Active and inactive are the calls of the source. No cut-off for these calls is given here.
# Assays:
# [1] = target: T1, ATP-dependent translocase ABCB1 (Homo sapiens, UniProt P08183); test: Inhibition of MDR1 in human primary glioblastoma stem cells assessed as increase in doxorubicin-induced reduction in cell viability at 1 uM after 72 hrs by ATPlite luminescence assay
# T1 sequence (P08183 whole entry): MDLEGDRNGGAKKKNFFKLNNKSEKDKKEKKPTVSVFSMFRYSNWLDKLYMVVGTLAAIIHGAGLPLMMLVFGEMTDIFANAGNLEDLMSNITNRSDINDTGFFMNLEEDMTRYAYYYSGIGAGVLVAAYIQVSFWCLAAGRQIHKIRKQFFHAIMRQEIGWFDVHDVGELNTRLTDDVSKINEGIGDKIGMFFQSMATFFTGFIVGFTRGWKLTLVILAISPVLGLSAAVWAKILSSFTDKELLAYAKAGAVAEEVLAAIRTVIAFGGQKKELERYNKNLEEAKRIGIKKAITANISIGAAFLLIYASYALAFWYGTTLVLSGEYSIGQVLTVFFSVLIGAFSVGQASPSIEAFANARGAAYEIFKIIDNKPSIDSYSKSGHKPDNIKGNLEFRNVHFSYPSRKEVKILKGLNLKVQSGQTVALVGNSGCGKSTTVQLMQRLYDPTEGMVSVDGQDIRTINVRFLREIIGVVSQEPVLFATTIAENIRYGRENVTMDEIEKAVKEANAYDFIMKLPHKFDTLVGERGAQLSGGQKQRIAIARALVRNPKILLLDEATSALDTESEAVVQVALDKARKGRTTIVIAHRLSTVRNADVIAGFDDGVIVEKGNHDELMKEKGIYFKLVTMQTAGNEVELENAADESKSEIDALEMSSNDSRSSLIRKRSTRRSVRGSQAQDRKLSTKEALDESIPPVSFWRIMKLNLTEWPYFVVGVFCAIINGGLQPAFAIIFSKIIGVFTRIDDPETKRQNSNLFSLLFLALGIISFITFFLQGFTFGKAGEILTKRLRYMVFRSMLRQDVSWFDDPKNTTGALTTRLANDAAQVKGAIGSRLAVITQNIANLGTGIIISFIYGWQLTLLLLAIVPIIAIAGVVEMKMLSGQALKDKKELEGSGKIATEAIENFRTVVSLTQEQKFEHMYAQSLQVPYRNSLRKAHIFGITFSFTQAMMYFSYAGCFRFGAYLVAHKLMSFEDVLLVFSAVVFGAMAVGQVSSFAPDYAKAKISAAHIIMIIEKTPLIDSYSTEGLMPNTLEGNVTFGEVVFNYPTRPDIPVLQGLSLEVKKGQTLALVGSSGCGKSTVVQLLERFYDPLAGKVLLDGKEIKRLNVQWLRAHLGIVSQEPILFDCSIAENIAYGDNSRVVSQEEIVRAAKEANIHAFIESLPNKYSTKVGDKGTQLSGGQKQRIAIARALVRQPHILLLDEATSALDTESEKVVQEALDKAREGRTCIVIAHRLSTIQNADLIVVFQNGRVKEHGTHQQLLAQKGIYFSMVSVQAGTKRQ
# Outline: (§1)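 Primary glioblastoma or mesothelioma differentiated and stem cells incubated 72 h with medium, 5 µM doxorubicin, 10 nM compound or 1 µM elacridar, alone or combined (DMSO 1% v/v). Viability by ATPlite luminescence as % of untreated RLU. Quadruplicates, n=3, mean ± SEM, one-way ANOVA.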
# [2] = target: T1, ATP-dependent translocase ABCB1; test: Inhibition of MDR1 in human primary mesothelioma stem cells assessed as increase in doxorubicin-induced reduction in cell viability at 1 uM after 72 hrs by ATPlite luminescence assay; outline: as §1
# [3] = target: T1, ATP-dependent translocase ABCB1; test: Inhibition of MDR1 in human primary glioblastoma stem cells assessed as increase in doxorubicin-induced reduction in cell viability at 1 uM after 24 hrs by LDH release assay
# Homo sapiens [4] = species on record: Homo sapiens; test: Potentiation of doxorubicin-induced cytotoxicity in human differentiated primary mesothelioma stem cells assessed as increase in doxorubicin-induced reduction in cell viability at 1 uM after 24 hrs by LDH release assay; assay type: functional, cell-based
# Homo sapiens [5] = species on record: Homo sapiens; test: Induction of intracellular doxorubicin accumulation in human differentiated primary mesothelioma stem cells at 10 to 10000 nM after 3 hrs by spectrofluorimetric analysis; assay type: functional, cell-based
# Outline: (§2)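 Differentiated or stem cells from primary glioblastoma or mesothelioma of 3 patients (stem cells used within passage 6). Incubated 3 h with 5 µM doxorubicin, alone or with compound (DMSO 1% v/v). Washed, lysed in ethanol/0.3 N HCl, doxorubicin fluorescence read at ex 475/em 553 nm and expressed as nmol/mg cell protein via calibration curve. Duplicates, n=3, mean ± SEM.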
# Homo sapiens [6] = species on record: Homo sapiens; test: Induction of intracellular doxorubicin accumulation in human differentiated primary glioblastoma cells at 10 to 10000 nM after 3 hrs by spectrofluorimetric analysis; assay type: functional, cell-based; outline: as §2
# Homo sapiens [7] = species on record: Homo sapiens; test: Potentiation of doxorubicin-induced cytotoxicity in human differentiated primary glioblastoma cells assessed as increase in doxorubicin-induced reduction in cell viability at 1 uM after 24 hrs by LDH release assay; assay type: functional, cell-based
# Homo sapiens [8] = species on record: Homo sapiens; test: Potentiation of doxorubicin-induced cytotoxicity in human differentiated primary glioblastoma cells assessed as increase in doxorubicin-induced reduction in cell viability at 1 uM after 72 hrs by ATPlite luminescence assay; assay type: functional, cell-based; outline: as §1
# [9] = target: T1, ATP-dependent translocase ABCB1; test: Inhibition of MDR1 in human primary mesothelioma stem cells assessed as increase in doxorubicin-induced reduction in cell viability at 1 uM after 24 hrs by LDH release assay
# [10] = target: T1, ATP-dependent translocase ABCB1; test: Inhibition of MDR1 in human primary glioblastoma stem cells assessed as increase in intracellular doxorubicin accumulation at 10 to 10000 nM after 3 hrs by spectrofluorimetric analysis; assay type: cell-based; outline: as §2
# [11] = target: T1, ATP-dependent translocase ABCB1; test: Inhibition of MDR1 in human primary mesothelioma stem cells assessed as increase in intracellular doxorubicin accumulation at 10 to 10000 nM after 3 hrs by spectrofluorimetric analysis; assay type: cell-based; outline: as §2
# Homo sapiens [12] = species on record: Homo sapiens; test: Potentiation of doxorubicin-induced cytotoxicity in human differentiated primary mesothelioma stem cells assessed as increase in doxorubicin-induced reduction in cell viability at 1 uM after 72 hrs by ATPlite luminescence assay; assay type: functional, cell-based; outline: as §1
compound,measurement,setting,value
COc1cc2c(cc1OC)CN(CCc1ccc(NC(=O)c3cccc4c(=O)c5cccc(OC)c5[nH]c34)cc1)CC2 [ELACRIDAR],inhibition (INH),[1],Active
same,inhibition (INH),[2],Active
same,inhibition (INH),[3],Active
same,Activity,Homo sapiens [4],inactive
same,Activity,Homo sapiens [5],inactive
same,Activity,Homo sapiens [6],inactive
same,Activity,Homo sapiens [7],inactive
same,Activity,Homo sapiens [8],inactive
same,inhibition (INH),[9],Active
same,inhibition (INH),[10],Active
same,inhibition (INH),[11],Active
same,Activity,Homo sapiens [12],inactive
